Only some compounds are listed: those with a hit (about 1.4% of all), similar ones and a draw of the others.
Furin inh: blocks human furin protease activity | hit rate 0.061% among 220,000 | purified furin, fluorogenic substrate cleavage | P09958 | inhibition, % at 20 µM or 30 µM; in the data active means inhibition above about 25%
Thrombin inh: inhibitors of human thrombin | AID 1046 | P00734 | inhibition, % at 5 µM | hit rate 0.26% among 220,000 | alpha-thrombin, Boc-VPR-AMC fluorogenic substrate cleavage;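 active means inhibition at or above 40%; inactive means inhibition below 40%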;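 further: 0% = enzyme with no compound and 100% = wells without enzyme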
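Assay system: human alpha-thrombin enzyme. Reagent: Boc-VPR-AMC substrate, 15 µM final. Compound dosing: one concentration per compound, 5 µM, with 0.2% DMSO. Incubation: room-temperature reaction. Technique: AMC fluorescence, 355/460 nm. Measure: % inhibition relative to enzyme controls and enzyme-free blanks.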
FXIIa inh: blocks human coagulation factor XIIa protease activity | purified FXIIa, Boc-QGR-AMC fluorogenic substrate, 2 h | inhibition, % at 5 µM | hit rate 0.3% among 220,000; in the data active means inhibition above about 40%;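 further: 0% = enzyme with no compound and 100% = blank without enzyme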
FXIa inh: blocks human coagulation factor XIa protease activity; P03951; purified FXIa, Boc-Glu-Ala-Arg-AMC fluorogenic substrate; inhibition, % at 5 µM; hit rate 0.14% among 220,000; AID 798;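 active means inhibition of at least 40%; inactive means inhibition below 40%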;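 further: fluorescence of freed AMC excited at 355 nm; 0% = enzyme without compound and 100% = no enzyme blank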
hK5 inh: kallikrein 5 (human) inhibition; Q9Y337; recombinant hK5, fluorogenic AMC substrate cleavage; inhibition, % at 5 µM; hit rate 0.59% among 210,000;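 active means inhibition of 40% or more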;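 further: 0% = enzyme controls without compound and 100% = no-enzyme blanks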
Target sequence (Q9Y337 67-293 limits assumed): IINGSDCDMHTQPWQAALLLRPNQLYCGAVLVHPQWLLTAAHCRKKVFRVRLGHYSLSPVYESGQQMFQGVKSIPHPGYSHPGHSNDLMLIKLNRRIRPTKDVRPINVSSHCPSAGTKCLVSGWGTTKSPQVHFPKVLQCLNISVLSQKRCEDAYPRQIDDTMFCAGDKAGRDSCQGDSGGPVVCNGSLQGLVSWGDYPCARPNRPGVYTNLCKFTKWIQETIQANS
m-calpain inh: blocks pig calpain II enzyme activity | purified calpain II, fluorogenic peptide substrate, 30 min | inhibition, % at 16 µM | hit rate 0.37% among 220,000;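 active means inhibition above about 50%, limit read from the data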
Starred values were filed as active, the others as inactive; . = not tested or not shown.

SMILES	Furin inh	Thrombin inh	FXIIa inh	FXIa inh	hK5 inh	m-calpain inh
CC1CCCCN1S(=O)(=O)c1coc(C(N)=O)c1 (stereo unspecified)	-9	18	33	3	42*	10
Cc1ccc(C(=O)CSc2nnc3c4ccccc4nc(Cc4ccccc4)n23)cc1	-5	-10	16	3	-10	-1
Cc1ccccc1Cn1c(=O)n(CC2CCC(C(=O)NCCc3ccccc3)CC2)c(=O)c2ccccc21 (stereo unspecified)	-12	-8	6	1	-4	66*
C#CCNC(=O)C1=C[C@@H](c2ccc(Br)cc2)C[C@@H](OCCCCO)O1	-16	1	8	2	4	-14
CCOC(=O)N1CCN(C(=O)C2CCCN(S(=O)(=O)c3cc(C)ccc3OC)C2)CC1 (stereo unspecified)	-19	104*	0	1	40*	-24
Cc1ccc(C(C(=O)NC2CCCC2)N(C(=O)Cc2cccs2)c2ccc(C)c(C)c2)o1 (stereo unspecified)	-16	12	14	15	15	63*
Cc1cc(C)nc(NC(=O)c2ccc([N+](=O)[O-])o2)n1	-15	-10	4	6	-13	-23
CCOC(=O)C1CCCN(c2c(N3CCC(N4CCCCC4)CC3)c(=O)c2=O)C1 (stereo unspecified)	0	-1	12	4	-4	-11
CCOc1ccc(-c2nc(C#N)c(NCC(C)C)o2)cc1	-15	-3	-12	-9	151*	-141
O=C(Nc1ccc(NC(=O)c2cccs2)cc1)c1ccc(Br)o1	-9	2	16	10	5	-72
Cn1c(SCC(=O)c2ccccc2)nnc1-c1cccc(N)c1	-2	6	106*	15	60*	11
COc1ccccc1-n1nnnc1SCc1cc2c(cc1Br)OCO2	-24	-4	8	2	0	50*
NS(=O)(=O)c1cccc(NC(=O)CN2CCC(Cc3ccccc3)CC2)c1	-18	-11	3	-3	-7	78*
CCN1CCS/C1=C/C=C/C1=[N+](CC)CCS1	38*	-4	16	9	-12	-11
CCOC(=O)c1cc2ccc(OC)c(OC)c2c(=O)s1	-9	-7	11	10	-2	-27
CC(=O)n1nc(-c2cccnc2)nc1NCc1cccs1	-9	.	8	1	2	34
CN(c1ncc(C(F)(F)F)cc1Cl)N1C(=O)c2cccc([N+](=O)[O-])c2C1=O	-8	30	28	22	47*	13
CS(=O)(=O)c1ccc2nc(NC(=O)c3ccc(NS(=O)(=O)c4cccc([N+](=O)[O-])c4)cc3)sc2c1	-28	53*	12	4	3	-20
CSCC[C@@H](C(=O)O)N1Cc2ccccc2C1=O	-13	-5	10	1	1	-24
CN(Cc1ccon1)C(=O)CC1C(=O)NCCN1CC1CCCCC1 (stereo unspecified)	-11	-2	28	60*	35	0
CCn1c(CNc2ccc(C(=O)O)cc2)nc2ccccc21	-11	-1	13	-4	-15	16
O=[N+]([O-])c1ccc2c(c1)c1ccccc1n2CCO	6	39	50*	24	23	8
Cc1ccc(S(=O)(=O)NCc2ccc3[nH]c(C)cc3c2)cc1	-16	-10	4	-3	-6	28
Cc1cc(C(C#N)c2cccc(Cl)c2)n2ncnc2n1 (stereo unspecified)	-12	1	42*	14	-1	11
NNC(=O)c1ccc(CSc2nc3ccccc3s2)cc1	-6	14	49*	31	27	14
SMILES	Furin inh	Thrombin inh	FXIIa inh	FXIa inh	hK5 inh	m-calpain inh
C/C(=N\Nc1nc(N)cc(Cl)n1)c1cccc([N+](=O)[O-])c1	-12	0	17	-1	0	-16
CCOC(=O)c1cnc(SCC(C)C)nc1N	10	0	8	-1	-9	4
Cc1cc(Nc2ccc(F)cc2F)n2nc(C)nc2n1	-33	-6	2	-4	-7	2
COc1ccc(C(=O)NCCN2CCOCC2)cc1OC	30*	-4	6	5	-7	-16
Cc1nc(SCC(=O)c2ccccc2)[nH]c(=O)c1Oc1ccc(Cl)cc1	1	34	22	29	64*	35
Cc1ccc(-n2c(=O)c3ccccc3n(CC(=O)C(C)(C)C)c2=O)cc1	-6	9	26	28	46*	3
O=C(OCC(=O)N1CCCc2ccccc21)c1ccc(Cl)nc1	-16	28	47*	14	29	22
CC(=O)c1ccc(-c2ccc(C(=O)N3CCN(c4ccc(F)cc4)CC3)o2)cc1	-26	-7	3	-3	-4	68*
CCOC(=O)Nc1sc(C)nc1-c1ccccc1	-9	13	10	19	196*	2
O=C(NCCCN1CCCC1)c1ccc2c(Cl)c3c(nc2c1)CCCC3	-20	3	41*	-4	1	-29
COc1ccc(N2CC(C)(C)C2=O)cc1	-12	-8	6	-1	14	12
CC1=C(C(=O)Nc2ccccc2)C(c2ccc(O)cc2)N2C(=O)CSC2=N1 (stereo unspecified)	-2	43*	16	7	37	7
O=C(Nc1nnc(CCS(=O)(=O)c2ccc3ccccc3c2)s1)c1cccs1	-14	-5	7	2	1	31
CCOC(=O)N1CCC(Nc2ccc(N3C(=O)C4CCCCC4C3=O)cc2[N+](=O)[O-])CC1 (stereo unspecified)	5	-3	3	2	.	98*
Cc1ccc(S(=O)(=O)CCC(=O)OCc2ccc(Cl)cc2)cc1	-5	18	29	16	53*	24
O=C1c2ccccc2C(=O)N1CCc1csc(-c2cccc(Cl)c2)n1	-18	10	6	2	-102	59*
Cn1c(-c2ccccc2)cnc1SCc1nc2ccccc2c(=O)[nH]1	-18	-7	12	4	-6	12
CCOc1cc(NC(=S)NCCCN2CCOCC2)c(OCC)cc1NC(=O)c1ccccc1	-16	-1	12	1	.	-56
O=C(COC(=O)CC1CC2CCC1C2)Nc1ccc(F)cc1 (stereo unspecified)	-26	0	.	-1	0	12
CCn1c(C)nc2cc(S(N)(=O)=O)ccc21	-2	-4	12	-4	3	-21
Cc1ccc(C(=O)CSc2nc(C)cc(C)c2C(N)=O)cc1	-21	104*	22	14	49*	13
O=C(COC(=O)C1CC(=O)N(Cc2ccco2)C1)c1ccc(OC(=O)c2ccco2)cc1 (stereo unspecified)	-12	24	41*	25	31	-37
CC(C)CC(=O)c1c[nH]c(C(=O)NCC2CCCO2)c1 (stereo unspecified)	-26	-2	14	5	-27	12
CC(C)CCNC(=O)CCC(=O)NNc1nc2ccccc2c2nc(-c3ccccc3)nn12	-22	-2	9	6	-92	10

High-throughput results (PubChem BioAssay)
